Measurements published in ChEMBL document CHEMBL1134644 (J Med Chem, 2001).

Experiments:
[1] = biological target: T1, Adenosine receptor A1 (Rattus norvegicus, UniProt P25099); assay: Binding affinity at rat brain Adenosine A1 receptor
T1 sequence (P25099 whole entry): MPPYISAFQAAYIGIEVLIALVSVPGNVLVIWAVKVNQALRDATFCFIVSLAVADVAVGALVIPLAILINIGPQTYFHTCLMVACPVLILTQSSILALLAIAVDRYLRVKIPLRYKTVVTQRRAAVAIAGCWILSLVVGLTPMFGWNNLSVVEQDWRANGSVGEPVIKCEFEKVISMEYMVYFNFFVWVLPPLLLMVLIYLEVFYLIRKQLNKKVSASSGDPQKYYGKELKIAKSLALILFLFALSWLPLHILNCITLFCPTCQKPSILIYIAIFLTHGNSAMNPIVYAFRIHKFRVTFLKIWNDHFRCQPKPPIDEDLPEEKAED
Outline: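 Rat cerebral cortex membranes labelled with [3H]R-PIA. Adenosine deaminase 3 units/mL present during membrane preparation, during a 30 min preincubation at 30 °C and during incubation. Filtration on GF/B filters. At least five competitor concentrations spanning 3 log units. […] Three independent experiments in duplicate.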

[2] = biological target: T2, Adenosine receptor A3 (Rattus norvegicus, UniProt P28647); assay: Binding affinity at rat adenosine A3 receptor in CHO cells; type: cell-based
T2 sequence (P28647 whole entry): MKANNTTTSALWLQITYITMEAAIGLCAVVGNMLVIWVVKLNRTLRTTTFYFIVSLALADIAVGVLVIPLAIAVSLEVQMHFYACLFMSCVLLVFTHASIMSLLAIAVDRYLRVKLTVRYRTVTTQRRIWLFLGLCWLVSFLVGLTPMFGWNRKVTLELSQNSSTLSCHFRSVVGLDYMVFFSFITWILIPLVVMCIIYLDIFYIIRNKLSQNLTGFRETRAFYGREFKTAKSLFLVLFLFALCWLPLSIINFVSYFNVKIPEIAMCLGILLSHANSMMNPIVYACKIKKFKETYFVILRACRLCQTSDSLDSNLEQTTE

[3] = biological target: Adenosine receptor A3 (Homo sapiens, UniProt P0DMS8, H272E); assay: Binding affinity at Mutant (H272E) human adenosine A3 receptor expressed in COS-7 cells; type: cell-based
Adenosine receptor A3 (Homo sapiens, UniProt P0DMS8, H272E), sequence (P0DMS8 whole entry H272E): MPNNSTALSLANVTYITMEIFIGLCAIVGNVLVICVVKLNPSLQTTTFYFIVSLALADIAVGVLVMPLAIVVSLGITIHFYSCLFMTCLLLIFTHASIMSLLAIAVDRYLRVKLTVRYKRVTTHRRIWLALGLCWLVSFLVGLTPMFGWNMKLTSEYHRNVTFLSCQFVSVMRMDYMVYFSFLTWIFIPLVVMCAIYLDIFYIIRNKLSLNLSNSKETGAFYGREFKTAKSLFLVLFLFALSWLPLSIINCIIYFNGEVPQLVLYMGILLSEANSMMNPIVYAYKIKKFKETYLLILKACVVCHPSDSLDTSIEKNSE

[4] = biological target: T3, Adenosine receptor A3 (Homo sapiens, UniProt P0DMS8); assay: Binding affinity at wild-type Adenosine A3 receptor expressed in COS-7 cells; type: cell-based
T3 sequence (P0DMS8 whole entry): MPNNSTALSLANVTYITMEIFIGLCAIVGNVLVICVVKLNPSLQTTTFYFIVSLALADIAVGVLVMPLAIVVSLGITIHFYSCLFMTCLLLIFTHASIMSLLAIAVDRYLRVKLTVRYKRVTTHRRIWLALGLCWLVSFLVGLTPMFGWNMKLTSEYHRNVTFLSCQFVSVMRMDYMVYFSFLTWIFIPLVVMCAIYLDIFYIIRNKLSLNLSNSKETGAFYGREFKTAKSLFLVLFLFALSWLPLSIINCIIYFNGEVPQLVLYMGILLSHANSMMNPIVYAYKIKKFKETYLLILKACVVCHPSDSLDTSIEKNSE

[5] = biological target: T2, Adenosine receptor A3; assay: Binding affinity at rat adenosine A3 receptor in RBL-2H3 cells; type: cell-based
Outline: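 Rat A3 receptors endogenously expressed in RBL-2H3 cells; displacement of [125I]AB-MECA at 1 nM in 50 mM Tris, 10 mM Mg2+, 1 mM EDTA, pH 8.0. Nonspecific binding defined with 100 μM R-PIA. Filtration on GF/B filters. At least five competitor concentrations. IC50 by nonlinear regression, converted to Ki by Cheng–Prusoff (Kd 1.46 nM). Three independent experiments in duplicate.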

SMILES | Ki [1] [µM] | Ki [3] [µM] | Ki [4] [µM] | Ki [5] [µM] | Ki [2] [µM]
NCCNC(=O)[C@H]1O[C@@H](n2cnc3c(N)ncnc32)[C@H](O)[C@@H]1O | > 10 | – | – | – | 14.7
N[C@H]1[C@@H](O)[C@H](n2cnc3c(NCc4cccc(I)c4)ncnc32)O[C@@H]1CO | 8.1 | 0.32 | 0.87 | – | –
N[C@@H]1[C@@H](O)[C@H](n2cnc3c(NC4CCCC4)ncnc32)O[C@@H]1CO | > 10 | 0.00019 | 0.00054 | > 10 | –
Nc1nc(Cl)nc2c1ncn2[C@@H]1O[C@H](CO)[C@@H](O)[C@H]1O | – | 11.6 | 0.65 | – | –
N=C(N)N[C@H]1[C@@H](O)[C@H](n2cnc3c(N)ncnc32)O[C@@H]1CO | > 10 | 0.0333 | 0.13 | – | –
CNC(=O)[C@@H]1C[C@H](N)[C@H](n2cnc3c(NCc4cccc(I)c4)nc(Cl)nc32)O1 | 6.69 | 0.0023 | 0.0046 | – | 3.4
Nc1nc2ccc(Cl)cc2c2nc(-c3ccco3)nn12 [CGS-15943] | – | 3.26 | 0.253 | – | –

More lines, main results first:

Ki [1] [µM] | Ki [3] [µM] | Ki [4] [µM] | Ki [5] [µM] | SMILES | Ki [2] [µM]
> 10 | 0.301 | 1000 | > 10 | Nc1ncnc2c1ncn2[C@@H]1O[C@H](CO)[C@@H](O)[C@H]1N | –
> 10 | 0.425 | 1000 | > 10 | NC[C@H]1O[C@@H](n2cnc3c(N)ncnc32)[C@H](O)[C@@H]1O | –
> 10 | 0.075 | 0.442 | 84 | Nc1ncnc2c1ncn2[C@@H]1O[C@H](CO)[C@@H](N)[C@H]1O | –
